From ChEMBL document CHEMBL1126279, “Antiallergic and cytoprotective activity of new N-phenylbenzamido acid derivatives” (1992)
Calls of active or inactive are those of the source. The rule behind the calls is not given here.

Key:
Rattus norvegicus [1] = test: Antiallergic activity against rat passive cutaneous anaphylaxis (PCA) reaction induced by 25 mg/kg of ovalbumin given iv (bolus).; format: functional; settings: read-out: ID50 (the source's name)
Rattus norvegicus [2] = test: Cytoprotective activity against ethanol-induced gastric lesions in male conscious rats; format: functional; settings: Stomach, read-out: ID50 (the source's name)
Outline: (§1)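 Male rats (140–160 g) were fasted 24 h with water allowed. Lesions were induced by 1.5 mL oral absolute ethanol. Drugs were given iv (5 mL/kg) as sodium salt in saline, 15 min before. Stomachs were scored blind at 1 h for necrotic lesion length categories and counts (lesion index). Each agent was given at ≥3 doses, groups of five. % effect vs control was computed, and ID50 came from log-dose regression.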

Rattus norvegicus [3] = organism: Rattus norvegicus; test: Inhibition of rat passive cutaneous anaphylaxis reaction; Inactive.; format: functional, organism-based
Outline: (§2)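 IgE antiserum was raised in male Sprague-Dawley rats by im ovalbumin (25 mg) in Bordetella pertussis suspension, and sera were pooled 14 days later. Naive young rats received 0.05 mL antiserum intradermally at two back sites. After 24 h they were challenged iv with saline containing egg albumin plus Evans blue and killed 30 min later to measure wheal axes. Compounds were given as sodium salt in saline, im, 15 min pre-challenge, at ≥3 doses (n ≥ 15). ID50 was derived by log-dose regression with p = 0.05 fiducial limits.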

Rattus norvegicus [4] = test: Cytoprotective activity against ethanol-induced gastric lesions in male conscious rats; Inactive.; format: functional, organism-based; settings: Stomach; outline: as §1
Rattus norvegicus [5] = test: Antiallergic activity against rat passive cutaneous anaphylaxis (PCA) reaction induced by 25 mg/kg of ovalbumin given iv(bolus); format: functional; settings: read-out: ID50 (the source's name)
Rattus norvegicus [6] = test: Compound was evaluated for cytoprotective activity against acetic acid-induced gastric lesions in male conscious rats; format: functional; settings: Stomach, read-out: ID50 (the source's name)
Outline: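 Under ether anesthesia, 50 µL of 30% acetic acid was injected into the gastric submucosa of fasted male rats (140–160 g). Drugs were given im at −0.5, 4 and 21 h. […] Agents were given at five dose levels in groups of five, or in duplicate at 100 mg/kg.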

Rattus norvegicus [7] = test: Compound was evaluated for cytoprotective activity against glucose-induced gastric lesions in male conscious rats; format: functional; settings: Stomach, read-out: ID50 (the source's name)
Outline: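 Male rats (180–200 g) were fasted 24 h, then fed solely an aqueous glucose liquid meal. Drugs were given sc twice daily for 9 days. Lesions were scored by number of necrotic lesions and extent of impaired rumen area, and % effect vs control was calculated. Agents were given at four dose levels in groups of five in duplicate, or in duplicate at 100 mg/kg.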

Rattus norvegicus [8] = test: Compound was evaluated for cytoprotective activity against sodium chloride-induced gastric lesions in male conscious rats; format: functional; settings: Stomach, read-out: ID50 (the source's name)
Outline: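 Male rats (140–160 g) were fasted 24 h. Lesions were induced by oral 1.5 mL/animal 25% (w/v) NaCl. Drugs were given iv (5 mL/kg) 15 min before. Stomachs were scored blind at 1 h by lesion index, and % effect vs control was calculated. Some agents were given at five dose levels in groups of five; others in duplicate at 30 and 100 mg/kg. ID50 came from log-dose regression.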

Rattus norvegicus [9] = organism: Rattus norvegicus; test: Compound was evaluated for antiallergic activity against rat passive cutaneous anaphylaxis (PCA); format: functional; settings: read-out: ID50 (the source's name); outline: as §2

Row | SMILES | ED50 (Rattus norvegicus [1]) [mg/kg] | ED50 (Rattus norvegicus [2]) [mg/kg] | ID50 (Rattus norvegicus [3]) | ID50 (Rattus norvegicus [4]) | other results
1 | O=C(O)c1ccc(C(=O)Nc2cc(C(=O)O)cc(C(=O)O)c2)cc1 | 2.1 | 32.2 | – | – | –
2 | N#Cc1ccc(C(=O)Nc2cc(C(=O)O)cc(C(=O)O)c2)cc1 | 1.7 | 32.1 | – | – | –
3 | O=C(O)c1cc(NC(=O)c2ccc([N+](=O)[O-])cc2)cc(C(=O)O)c1 | 9.8 | 61.1 | – | – | –
4 | O=C(O)c1cc(NC(=O)c2ccc(C(F)(F)F)cc2)cc(C(=O)O)c1 | – | – | inactive | inactive | –
5 | CCCc1c2oc(C(=O)O)cc(=O)c2cc2c(=O)cc(C(=O)O)n(CC)c12 [NEDOCROMIL] | 1.3 | – | – | inactive | –
6 | O=C(Nc1ccccc1)c1cccc(-c2nn[nH]n2)c1 | 4.5 | 38.1 | – | – | –
7 | CCCCc1ccc(C(=O)Nc2cc(C(=O)O)cc(C(=O)O)c2)cc1 | 12.3 | 91.9 | – | – | –
8 | N#Cc1cccc(C(=O)Nc2cc(C(=O)O)cc(C(=O)O)c2)c1 | 5 | 140 | – | – | –
9 | N#Cc1ccc(C(=O)Nc2ccc(C(=O)O)cc2C(=O)O)cc1 | 19.5 | 66.3 | – | – | –
10 | O=C(O)c1cc(NC(=O)c2ccc(O)c(O)c2)cc(C(=O)O)c1 | – | – | inactive | inactive | –
11 | O=C(O)c1ccc(C(=O)O)c(NC(=O)c2ccc(-c3nn[nH]n3)cc2)c1 | 1.2 | 31.1 | – | – | –
12 | O=C(O)c1cc(NC(=O)c2cc(O)cc(O)c2)cc(C(=O)O)c1 | – | 90.2 | inactive | – | –
13 | NC(=O)c1ccc(NC(=O)c2ccc(-c3nn[nH]n3)cc2)cc1 | 2 | 33 | – | – | –
14 | N#Cc1ccc(C(=O)Nc2cc(CO)cc(C(=O)O)c2)cc1 | – | – | inactive | inactive | –
15 | O=C(O)c1ccc(NC(=O)c2ccc(C(=O)O)cc2)cc1 | 25.4 | 54.3 | – | – | –
16 | N#Cc1ccc(C(=O)Nc2ccc(-c3nn[nH]n3)cc2)cc1 | 2.4 | 54.4 | – | – | –
17 | N#Cc1ccc(C(=O)Nc2cccc(C(=O)O)c2)cc1 | – | – | inactive | inactive | –
18 | O=C(Nc1ccc(-c2nnn[nH]2)cc1)c1ccc(-c2nnn[nH]2)cc1 [ANDOLAST] | – | 2.5 | – | – | ED50 (Rattus norvegicus [5]): 0.09 mg/kg; ED50 (Rattus norvegicus [6]): 9.4 mg/kg; ED50 (Rattus norvegicus [7]): 23.9 mg/kg; ED50 (Rattus norvegicus [8]): 18.2 mg/kg
19 | N#Cc1ccc(NC(=O)c2ccc(-c3nn[nH]n3)cc2)cc1 | 1.2 | 19.7 | – | – | –
20 | N#Cc1ccc(C(=O)Nc2cc(C(=O)O)ccc2C(=O)O)cc1 | 1.5 | 26.8 | – | – | –
21 | COc1ccc(C(=O)Nc2cc(C(=O)O)cc(C(=O)O)c2)cc1OC | – | 116 | inactive | – | –
22 | O=C(O)c1cc(NC(=O)c2ccccc2)cc(C(=O)O)c1 | – | – | inactive | inactive | –
23 | O=C(Nc1ccc(C(=O)O)c(C(=O)O)c1)c1ccc([N+](=O)[O-])cc1 | 13.2 | – | – | inactive | –
24 | O=C(Nc1cccc(-c2nn[nH]n2)c1)c1ccc(-c2nn[nH]n2)cc1 | 0.03 | 1.1 | – | – | –
25 | N#Cc1ccc(C(=O)Nc2ccc(C(=O)O)c(C(=O)O)c2)cc1 | 10.1 | – | – | inactive | –
26 | O=C([O-])c1cc(=O)c2c(OCC(O)COc3cccc4oc(C(=O)[O-])cc(=O)c34)cccc2o1.[Na+].[Na+] [CROMOLYN SODIUM] | 1.5 | 50.8 | – | – | –

Row | SMILES | ED50 (Rattus norvegicus [1]) [mg/kg] | ED50 (Rattus norvegicus [2]) [mg/kg] | ID50 (Rattus norvegicus [3]) | ID50 (Rattus norvegicus [4]) | other results
27 | COc1cc(OC)cc(C(=O)Nc2cc(C(=O)O)cc(C(=O)O)c2)c1 | – | 108 | inactive | – | –
28 | COc1ccc(C(=O)Nc2cc(C(=O)O)cc(C(=O)O)c2)cc1 | – | – | inactive | inactive | –
29 | O=C(O)c1cc(NC(=O)c2ccc(-c3nn[nH]n3)cc2)cc(C(=O)O)c1 | 1.2 | 8.2 | – | – | –
30 | O=C(O)c1cc(NC(=O)c2ccc(O)cc2)cc(C(=O)O)c1 | – | – | inactive | inactive | –
31 | O=C(Nc1cccc(-c2nn[nH]n2)c1)c1cccc(-c2nn[nH]n2)c1 | 1.6 | 15.8 | – | – | –
32 | N#Cc1ccc(C(=O)Nc2ccc(C(=O)O)cc2)cc1 | – | – | inactive | inactive | –
33 | O=C(O)c1ccc(NC(=O)c2ccc([N+](=O)[O-])cc2)cc1 | – | – | inactive | inactive | –
34 | CCCc1ccc(C(=O)Nc2cc(C(=O)O)cc(C(=O)O)c2)cc1 | – | 94.2 | – | – | ED50 (Rattus norvegicus [9]): 6.7 mg/kg
35 | O=C(O)c1ccc(NC(=O)c2ccc(-c3nn[nH]n3)cc2)cc1 | 2.3 | 3.5 | – | – | –
36 | CN(C(=O)c1ccc(-c2nn[nH]n2)cc1)c1ccc(-c2nn[nH]n2)cc1 | 3.8 | 60 | – | – | –
37 | O=C(Nc1ccccc1)c1ccc(-c2nn[nH]n2)cc1 | 8.4 | 40 | – | – | –
38 | COc1cc(C(=O)Nc2cc(C(=O)O)cc(C(=O)O)c2)cc(OC)c1OC | – | – | inactive | inactive | –
39 | CCCOc1ccc(C(=O)Nc2cc(C(=O)O)cc(C(=O)O)c2)cc1 | – | 78 | inactive | – | –
40 | O=C(Nc1ccccc1-c1nn[nH]n1)c1ccc(-c2nn[nH]n2)cc1 | 1.5 | 6.1 | – | – | –
41 | N#Cc1ccc(C(=O)Nc2cc(C(N)=O)cc(C(=O)O)c2)cc1 | 5.7 | 87.2 | – | – | –
42 | N#Cc1ccc(C(=O)Nc2cccc(-c3nn[nH]n3)c2)cc1 | – | 21.4 | inactive | – | –
43 | O=C(Nc1ccc(-c2nn[nH]n2)cc1)c1cccc(-c2nn[nH]n2)c1 | 0.05 | 0.6 | – | – | –
44 | Cc1ccc(C(=O)Nc2cc(C(=O)O)cc(C(=O)O)c2)cc1 | – | – | inactive | inactive | –
45 | COc1ccc(/C=C/C(=O)Nc2ccccc2C(=O)O)cc1OC [TRANILAST] | 3.6 | – | – | inactive | –
46 | N#Cc1ccc(C(=O)Nc2cccc(C(=O)O)c2C(=O)O)cc1 | 15.8 | 135 | – | – | –
47 | O=C(O)c1cc(NC(=O)c2ccc(Cl)cc2Cl)cc(C(=O)O)c1 | – | 103 | inactive | – | –
48 | O=C(O)c1cc(NC(=O)c2cccc(Cl)c2)cc(C(=O)O)c1 | – | – | inactive | inactive | –
49 | N#Cc1ccc(NC(=O)c2ccc(C(=O)O)cc2)cc1 | – | – | inactive | inactive | –
50 | O=C(Nc1ccccc1-c1nn[nH]n1)c1cccc(-c2nn[nH]n2)c1 | – | 9.7 | – | – | ED50 (Rattus norvegicus [5]): 1.4 mg/kg
51 | O=C(O)c1cc(NC(=O)c2ccc(Cl)cc2)cc(C(=O)O)c1 | – | 97.3 | inactive | – | –
